Measured values reported in publication PMC4832308 (Cancer, 2015).

System: patients with advanced solid tumors or multiple myeloma
Experiment: phase 1 dose escalation: safety, tolerability, DLT, MTD
Assay type: in vivo, human
Method in brief: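 Modified accelerated titration from 7.5 mg, oral daily in 28-day cycles. Single-patient cohorts used 100% increments until the first drug-related grade ≥2 toxicity, then 6-patient cohorts used ~50% steps. A dose with ≥2 DLTs was nontolerated. MTD was the last lower dose with 0–1 of 6 DLTs in cycle 1. Adverse events were graded by NCI CTCAE version 4.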

SMILES: CO[C@H]1CC[C@H](N2C(=O)CNc3ncc(-c4ccc(C(C)(C)O)nc4)nc32)CC1 [CC‐223]
- Arthralgia (treatment‐related AE) (7.5 mg, Any Grade): 0 n (%)
- Asthenia (treatment‐related AE) (7.5 mg, Any Grade): 0 n (%)
- Decreased appetite (treatment‐related AE) (7.5 mg, Any Grade): 0 n (%)
- Diarrhea (treatment‐related AE) (7.5 mg, Any Grade): 0 n (%)
- Dry mouth (treatment‐related AE) (7.5 mg, Any Grade): 0 n (%)
- Dysgeusia (treatment‐related AE) (7.5 mg, Any Grade): 1 (100) n (%)
- Dyspnea (treatment‐related AE) (7.5 mg, Any Grade): 0 n (%)
- Fatigue (treatment‐related AE) (7.5 mg, Any Grade): 1 (100) n (%)
- Hyperglycemia (treatment‐related AE) (7.5 mg, Any Grade): 0 n (%)
- Increased glycosylated hemoglobin (treatment‐related AE) (7.5 mg, Any Grade): 0 n (%)
- Mucositis (treatment‐related AE) (7.5 mg, Any Grade): 0 n (%)
- Nausea (treatment‐related AE) (7.5 mg, Any Grade): 1 (100) n (%)
- Pruritus (treatment‐related AE) (7.5 mg, Any Grade): 0 n (%)
- Rash (treatment‐related AE) (7.5 mg, Any Grade): 0 n (%)
- Rash pruritic (treatment‐related AE) (7.5 mg, Any Grade): 0 n (%)
- Thrombocytopenia (treatment‐related AE) (7.5 mg, Any Grade): 0 n (%)
- Vomiting (treatment‐related AE) (7.5 mg, Any Grade): 0 n (%)
- Arthralgia (treatment‐related AE) (7.5 mg, Grade ≥3): 0 n (%)
- Asthenia (treatment‐related AE) (7.5 mg, Grade ≥3): 0 n (%)
- Decreased appetite (treatment‐related AE) (7.5 mg, Grade ≥3): 0 n (%)
- Diarrhea (treatment‐related AE) (7.5 mg, Grade ≥3): 0 n (%)
- Dry mouth (treatment‐related AE) (7.5 mg, Grade ≥3): 0 n (%)
- Dysgeusia (treatment‐related AE) (7.5 mg, Grade ≥3): 0 n (%)
- Dyspnea (treatment‐related AE) (7.5 mg, Grade ≥3): 0 n (%)
- Fatigue (treatment‐related AE) (7.5 mg, Grade ≥3): 0 n (%)
- Hyperglycemia (treatment‐related AE) (7.5 mg, Grade ≥3): 0 n (%)
- Increased glycosylated hemoglobin (treatment‐related AE) (7.5 mg, Grade ≥3): 0 n (%)
- Mucositis (treatment‐related AE) (7.5 mg, Grade ≥3): 0 n (%)
- Nausea (treatment‐related AE) (7.5 mg, Grade ≥3): 0 n (%)
- Pruritus (treatment‐related AE) (7.5 mg, Grade ≥3): 0 n (%)
- Rash (treatment‐related AE) (7.5 mg, Grade ≥3): 0 n (%)
- Rash pruritic (treatment‐related AE) (7.5 mg, Grade ≥3): 0 n (%)
- Thrombocytopenia (treatment‐related AE) (7.5 mg, Grade ≥3): 0 n (%)
- Vomiting (treatment‐related AE) (7.5 mg, Grade ≥3): 0 n (%)
- Dose interruptions (15 mg): 2
- Dose reductions (15 mg): 0
- Arthralgia (treatment‐related AE) (15 mg, Any Grade): 0 n (%)
- Asthenia (treatment‐related AE) (15 mg, Any Grade): 1 (50) n (%)
- Decreased appetite (treatment‐related AE) (15 mg, Any Grade): 0 n (%)
- Diarrhea (treatment‐related AE) (15 mg, Any Grade): 1 (50) n (%)
- Dry mouth (treatment‐related AE) (15 mg, Any Grade): 0 n (%)
- Dysgeusia (treatment‐related AE) (15 mg, Any Grade): 1 (50) n (%)
- Dyspnea (treatment‐related AE) (15 mg, Any Grade): 0 n (%)
- Fatigue (treatment‐related AE) (15 mg, Any Grade): 1 (50) n (%)
- Hyperglycemia (treatment‐related AE) (15 mg, Any Grade): 0 n (%)
- Increased glycosylated hemoglobin (treatment‐related AE) (15 mg, Any Grade): 0 n (%)
- Mucositis (treatment‐related AE) (15 mg, Any Grade): 1 (50) n (%)
- Nausea (treatment‐related AE) (15 mg, Any Grade): 0 n (%)
- Pruritus (treatment‐related AE) (15 mg, Any Grade): 1 (50) n (%)
- Rash (treatment‐related AE) (15 mg, Any Grade): 1 (50) n (%)
- Rash pruritic (treatment‐related AE) (15 mg, Any Grade): 0 n (%)
- Thrombocytopenia (treatment‐related AE) (15 mg, Any Grade): 0 n (%)
- Vomiting (treatment‐related AE) (15 mg, Any Grade): 0 n (%)
- Arthralgia (treatment‐related AE) (15 mg, Grade ≥3): 0 n (%)
- Asthenia (treatment‐related AE) (15 mg, Grade ≥3): 0 n (%)
- Decreased appetite (treatment‐related AE) (15 mg, Grade ≥3): 0 n (%)
- Diarrhea (treatment‐related AE) (15 mg, Grade ≥3): 0 n (%)
- Dry mouth (treatment‐related AE) (15 mg, Grade ≥3): 0 n (%)
- Dysgeusia (treatment‐related AE) (15 mg, Grade ≥3): 0 n (%)
- Dyspnea (treatment‐related AE) (15 mg, Grade ≥3): 0 n (%)
- Fatigue (treatment‐related AE) (15 mg, Grade ≥3): 0 n (%)
- Hyperglycemia (treatment‐related AE) (15 mg, Grade ≥3): 0 n (%)
- Increased glycosylated hemoglobin (treatment‐related AE) (15 mg, Grade ≥3): 0 n (%)
- Mucositis (treatment‐related AE) (15 mg, Grade ≥3): 0 n (%)
- Nausea (treatment‐related AE) (15 mg, Grade ≥3): 0 n (%)
- Pruritus (treatment‐related AE) (15 mg, Grade ≥3): 0 n (%)
- Rash (treatment‐related AE) (15 mg, Grade ≥3): 0 n (%)
- Rash pruritic (treatment‐related AE) (15 mg, Grade ≥3): 0 n (%)
- Thrombocytopenia (treatment‐related AE) (15 mg, Grade ≥3): 0 n (%)
- Vomiting (treatment‐related AE) (15 mg, Grade ≥3): 0 n (%)
- Dose interruptions (30 mg): 8
- Dose reductions (30 mg): 0
- Arthralgia (treatment‐related AE) (30 mg, Any Grade): 0 n (%)
- Asthenia (treatment‐related AE) (30 mg, Any Grade): 2 (22) n (%)
- Decreased appetite (treatment‐related AE) (30 mg, Any Grade): 4 (44) n (%)
- Diarrhea (treatment‐related AE) (30 mg, Any Grade): 3 (33) n (%)
- Dry mouth (treatment‐related AE) (30 mg, Any Grade): 1 (11) n (%)
- Dysgeusia (treatment‐related AE) (30 mg, Any Grade): 0 n (%)
- Dyspnea (treatment‐related AE) (30 mg, Any Grade): 1 (11) n (%)
- Fatigue (treatment‐related AE) (30 mg, Any Grade): 4 (44) n (%)
- Hyperglycemia (treatment‐related AE) (30 mg, Any Grade): 4 (44) n (%)
- Increased glycosylated hemoglobin (treatment‐related AE) (30 mg, Any Grade): 0 n (%)
- Mucositis (treatment‐related AE) (30 mg, Any Grade): 2 (22) n (%)
- Nausea (treatment‐related AE) (30 mg, Any Grade): 4 (44) n (%)
- Pruritus (treatment‐related AE) (30 mg, Any Grade): 1 (11) n (%)
- Rash (treatment‐related AE) (30 mg, Any Grade): 1 (11) n (%)
- Rash pruritic (treatment‐related AE) (30 mg, Any Grade): 1 (11) n (%)
- Thrombocytopenia (treatment‐related AE) (30 mg, Any Grade): 1 (11) n (%)
- Vomiting (treatment‐related AE) (30 mg, Any Grade): 2 (22) n (%)
- Arthralgia (treatment‐related AE) (30 mg, Grade ≥3): 0 n (%)
- Asthenia (treatment‐related AE) (30 mg, Grade ≥3): 0 n (%)
- Decreased appetite (treatment‐related AE) (30 mg, Grade ≥3): 0 n (%)
- Diarrhea (treatment‐related AE) (30 mg, Grade ≥3): 0 n (%)
- Dry mouth (treatment‐related AE) (30 mg, Grade ≥3): 0 n (%)
- Dysgeusia (treatment‐related AE) (30 mg, Grade ≥3): 0 n (%)
- Dyspnea (treatment‐related AE) (30 mg, Grade ≥3): 0 n (%)
- Fatigue (treatment‐related AE) (30 mg, Grade ≥3): 0 n (%)
- Hyperglycemia (treatment‐related AE) (30 mg, Grade ≥3): 2 (22) n (%)
- Increased glycosylated hemoglobin (treatment‐related AE) (30 mg, Grade ≥3): 0 n (%)
- Mucositis (treatment‐related AE) (30 mg, Grade ≥3): 0 n (%)
- Nausea (treatment‐related AE) (30 mg, Grade ≥3): 0 n (%)
- Pruritus (treatment‐related AE) (30 mg, Grade ≥3): 0 n (%)
- Rash (treatment‐related AE) (30 mg, Grade ≥3): 0 n (%)
- Rash pruritic (treatment‐related AE) (30 mg, Grade ≥3): 0 n (%)
- Thrombocytopenia (treatment‐related AE) (30 mg, Grade ≥3): 0 n (%)
- Vomiting (treatment‐related AE) (30 mg, Grade ≥3): 0 n (%)
- Dose interruptions (45 mg): 5
- Dose reductions (45 mg): 1
- Arthralgia (treatment‐related AE) (45 mg, Any Grade): 2 (22) n (%)
- Asthenia (treatment‐related AE) (45 mg, Any Grade): 1 (11) n (%)
- Decreased appetite (treatment‐related AE) (45 mg, Any Grade): 3 (33) n (%)
- Diarrhea (treatment‐related AE) (45 mg, Any Grade): 4 (44) n (%)
- Dry mouth (treatment‐related AE) (45 mg, Any Grade): 2 (22) n (%)
- Dysgeusia (treatment‐related AE) (45 mg, Any Grade): 2 (22) n (%)
